Hits are enriched below; roughly 1.4% of the tested compounds scored in any of these assays.
DDE Tn7 FP inh – disrupts Tn7 cyclic peptide binding to fibrin D-Dimer-E complex | P02675 | FP displacement of FITC-Tn7 peptide from fibrin DD(E); 0% = median of compound wells per plate | inhibition, % at 8.3 µM | 370,000 tested, 0.13% active;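 active = inhibition above the mean of compounds falling within the control limits plus 3 SD of them, cut at about 14% in these data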;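 also: 0% = plate median of compound wells and 100% = 10 µM Aha-Tn7 peptide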
Target sequence (P02675 whole entry, looked up): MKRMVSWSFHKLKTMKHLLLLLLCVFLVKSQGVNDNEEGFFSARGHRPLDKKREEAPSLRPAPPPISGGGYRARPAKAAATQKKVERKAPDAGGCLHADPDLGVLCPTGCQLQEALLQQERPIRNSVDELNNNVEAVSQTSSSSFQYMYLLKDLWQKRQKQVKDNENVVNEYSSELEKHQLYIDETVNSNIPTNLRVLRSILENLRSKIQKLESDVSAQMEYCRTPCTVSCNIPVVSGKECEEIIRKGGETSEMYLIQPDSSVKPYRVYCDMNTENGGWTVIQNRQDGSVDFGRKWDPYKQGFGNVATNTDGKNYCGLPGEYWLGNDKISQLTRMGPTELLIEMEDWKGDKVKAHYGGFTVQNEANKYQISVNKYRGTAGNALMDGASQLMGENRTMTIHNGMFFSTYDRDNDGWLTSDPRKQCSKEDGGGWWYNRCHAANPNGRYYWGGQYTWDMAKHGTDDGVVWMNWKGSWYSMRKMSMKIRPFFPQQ
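System: human fibrin DD(E); quantity: Fibrin-DD(E) at 2 µM final; also added: fluorescent Tn7 probe at 0.1 µM; compound dosing: single nominal test concentration of 8.3 µM per compound; schedule: 10 min preincubation, 3 h with tracer, room temperature; detection: fluorescence polarization of the labelled Tn7 tracer; repeats: one replicate per compound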
DDE Tn6 FP inh – disrupts Tn6 cyclic peptide binding to fibrin D-Dimer-E complex; P02675; Fibrin DD(E) TRITC-Tn6 fluorescence polarization displacement; inhibition, % at 8.3 µM; 370,000 tested, 0.21% active; AID 720509;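 active = inhibition above a per-campaign cutoff: mean of compounds within control limits plus 3 SD, cut at about 15% in these data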;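 also: 0% = median of all compound wells on the plate and 100% = blocking peptide control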
RTF Ca sens inh – cardiac RTF calcium desensitization. IANBD-labeled cardiac RTF, Ca2+ fluorescence. inhibition, % at 7.15 µM. 340,000 tested, 0.12% active. AID 493244;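 active = inhibition above the mean inhibition of all tested compounds plus 3 SD, cut at about 17% in these data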;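 also: assay run at fixed EC70 calcium of 1.6 mM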
CRFBP-R2 agonist – agonists of human CRF-binding protein/CRF-R2 receptor complex | 350,000 tested, 0.46% active | HEK293 CRF-R2/CRF-BP, calcium dye fluorescence (FLIPR); percent of saturating CRF peptide response | activation, % at 13.2 µM;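 active = activation of at least 50%, plus an integration ratio under a set limit after plate pattern correction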;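 also: plate controls were neutral control wells without compound for no effect and CRF at EC100 for full effect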
cardiac RTF act – cardiac RTF calcium sensitization; P19429+P45379; IANBD-labeled TnC RTF fluorescence at EC20 calcium; 0% EC20 calcium, 100% full calcium; activation, % at 7.2 µM; 340,000 tested, 0.24% active; AID 493008;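 active = activation above the mean over all tested compounds plus 3 SD, cut at about 30% in these data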;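 also: rise in fluorescence read as greater calcium sensitivity of cardiac thin filaments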
CRFR2-BP antag – antagonists of CRF-binding protein/CRF-R2 receptor complex | HEK293 CRF-R2/CRF-BP, CRF-induced calcium fluorescence | inhibition, % at 11.8 µM | 350,000 tested, 0.59% active | AID 588475;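 active = inhibition of the ligand-induced calcium signal above about 50% at the single tested concentration, limit read from the data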
DDE Tn6 FP ctr – DD(E)-Tn6 binding inhibition, counter-screen; inhibition, % at 8.3 µM; 680 tested, 2% active; shares compounds with DDE Tn6 FP inh; Fibrin DD(E), TRITC-Tn6 fluorescence polarization displacement; 0% = median of compound wells, not DMSO;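 active = inhibition above the mean of test compounds lying between the control limits plus 3 SD of those, cut at about 14% in these data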;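 also: 0% = median of compound wells and 100% = wells with Aha-Tn7 blocking peptide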
DDE Tn6 confirm – DD(E)-Tn6 binding inhibition, FP confirmation. shares compounds with DDE Tn6 FP inh. FP displacement of TRITC-Tn6 peptide from DD(E); 0% = per-plate median of test wells. inhibition, % at 8.3 µM. 680 tested, 10% active;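 active = inhibition above the mean of compounds lying within the control limits plus 3 SD, cut at about 16% in these data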;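 also: 100% = high control wells holding a competing inhibitor peptide at 10 µM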
* = called active by the depositor; i = inactive; . = not tested or not shown; + = active, no number.

SMILES	DDE Tn7 FP inh	DDE Tn6 FP inh	RTF Ca sens inh	CRFBP-R2 agonist	cardiac RTF act	CRFR2-BP antag	DDE Tn6 FP ctr	DDE Tn6 confirm
CN(Cc1ccccc1)Cc1c[nH]c2ccccc12	6.3	16.6*	-4.7	0.6	-0.5	-3.9	-2.0	-17.5
COc1ccc(-n2c(=S)[nH]c3cc(C(=O)Nc4cccc(C)c4)ccc3c2=O)cc1	0.3	-15.2	-18.3	1.0	-1.8	21.1	.	.
COc1ccc(-c2csc(NC(=O)c3ccccc3F)n2)cc1	-5.9	-7.6	-11.3	1.2	-2.1	-3.2	.	.
COc1ccc(-n2c(SCC(=O)Nc3ccc(S(=O)(=O)Nc4nccs4)cc3)nnc2-c2ccccc2)cc1	-3.6	-1.1	.	.	.	.	.	.
CCOc1ccccc1-c1cnc(NC)cn1	2.3	1.0	.	.	.	.	.	.
CCC(C)c1ccc(S(=O)(=O)Nc2cccnc2)cc1 (stereo not given)	0.4	-2.0	-2.3	-1.4	0.3	14.8	.	.
CC(C)n1c(=O)c2ccccc2n1Cc1cn(Cc2cccs2)nn1	-0.2	-0.2	.	.	.	.	.	.
CCC(C)(C)C1CCc2c(sc(N)c2C(N)=O)C1 (stereo not given)	7.0	17.4*	5.5	-1.7	-0.9	-21.0	-3.0	-9.8
CCCCN(C(=O)c1ccc(Cl)c(S(=O)(=O)N2CCOCC2)c1)c1c(N)n(CCC)c(=O)[nH]c1=O	1.8	17.3*	1.5	1.2	-3.4	-2.5	-0.1	-0.1
CC(=O)Nc1ccc(S(=O)(=O)NCc2ccc3c(c2)cc(C)n3C)cc1	-0.6	61.5*	-9.1	2.2	0.9	-6.0	-6.0	-9.0
CC(=O)OC12CCCN(C1)/C(=C/c1cccnc1)C2 (stereo not given)	-2.3	4.9	.	.	.	.	.	.
COc1ccc(C)cc1S(=O)(=O)N1CCCCC1	0.8	11.0	-7.9	-2.2	-1.8	4.2	.	.
CN1/C(=C\C=C2/SC(=S)NC2=O)C(C)(C)c2ccccc21	-107.1	70.2*	i	163.8*	343.7*	-144.3	-94.8	57.4*
Cc1ccc(N)c([N+](=O)[O-])c1	2.4	-0.5	7.2	-2.1	-3.9	20.5	.	.
CCCCC[C@@H](C)N1C[C@H](COCc2ccccc2)Oc2cc(N3CC[C@@H](O)C3)ccc2S1(=O)=O	-7.0	-11.6	.	.	.	.	.	.
O=C(CSc1nc2ccccc2[nH]1)Nc1nc(-c2ccc(Br)cc2)cs1	-1.2	40.7*	-1.3	3.8	5.5	-16.2	1.8	-5.2
CCCCOc1ccc(-c2nc(/C=N/c3nccs3)c(O)o2)cc1	6.3	-0.7	-4.5	-0.6	1.9	-12.5	.	.
CN(NC(=O)c1ccccc1)C1=NS(=O)(=O)c2ccccc21	1.4	5.0	-0.7	-1.9	-1.4	-3.3	.	.
O=[n+]1c2c(n([O-])c3cc(F)c(N4CCCC4)cc31)CCC2	11.6	15.6*	-86.7	46.9	52.7*	-34.8	4.2	17.1*
Cc1cc2cc(CNC(=O)c3ccc(S(=O)(=O)N4CCCCC4)cc3)ccc2[nH]1	-10.4	18.3*	-5.7	2.1	4.9	-10.7	4.8	-5.3
CC1(C(=O)NS(=O)(=O)c2ccc(Cl)cc2)CCN1C(=O)CCc1ccc(Cl)cc1Cl (stereo not given)	-0.6	6.4	.	.	.	.	.	.
O=C1CSC(=S)N1/N=C/c1c(F)cccc1F	4.8	-4.8	7.0	0.4	3.1	-2.6	.	.
Cc1cc2cc(CNC(=O)c3ccc(S(=O)(=O)N(C)C)cc3)ccc2n1C	-1.5	65.4*	-2.3	-3.2	10.5	15.7	5.0	14.2
Brc1ccc([C@H]2CN3CCSC3=N2)cc1	-1.0	0.7	-1.1	-1.6	-5.0	6.8	.	.
Cc1cc(Br)cn2c(Cc3ccsc3)c(-c3cccc(Cl)c3)nc12	-1.1	18.1*	.	.	.	.	10.6	5.7
SMILES	DDE Tn7 FP inh	DDE Tn6 FP inh	RTF Ca sens inh	CRFBP-R2 agonist	cardiac RTF act	CRFR2-BP antag	DDE Tn6 FP ctr	DDE Tn6 confirm
CCCCC1CC(CSc2ncn[nH]2)OC1=O (stereo not given)	6.2	72.0*	8.7	-0.1	10.4	4.6	-1.5	-6.5
CN(C)C(=O)c1cccc(-c2cnc3c(NC=O)cc(-c4ccccc4N(C)C)cn23)c1	-8.2	30.6*	.	.	.	.	2.6	-5.1
COc1ccc(-n2c(=S)[nH]c3cc(C(=O)Nc4ccc(OC)c(OC)c4)ccc3c2=O)cc1	-2.1	16.9*	-3.7	0.6	-3.0	-3.4	-3.0	-12.1
CC(C)NC(=O)c1cc(C2CCCCN2S(=O)(=O)c2ccc(F)cc2F)on1 (stereo not given)	6.2	9.0	.	.	.	.	.	.
COc1ccc(NC(=O)Cn2cnc3c(cnn3-c3ccc(C)c(C)c3)c2=O)c(OC)c1	1.7	15.9*	-5.9	-2.6	-3.1	10.6	5.7	-8.3
CCCCC1CC(CSC(=N)N)OC1=O (stereo not given)	5.9	17.9*	-6.1	-1.4	3.4	23.9	0.5	-3.5
O=C(/C=C(\Nc1ccc(F)cc1)c1ccccc1)c1ccccc1	1.8	1.3	.	.	.	.	.	.
Cc1cc(C(F)(F)F)n2nc(-c3cnn(C)c3C(F)(F)F)c(Cl)c2n1	0.3	16.3*	-3.1	0.5	0.7	18.5	9.1	5.2
O=C(NC1CC1)c1cccc2c1C(=O)c1ccc(N3CCC(N4CCCCC4)CC3)cc1S2(=O)=O	-4.7	17.7*	.	27.8	.	-11.9	-2.9	0.1
O=C1c2ccccc2CCC12N=NCC2c1ccc(Cl)cc1 (stereo not given)	0.9	17.1*	-3.8	-1.3	-5.6	15.8	-5.5	-11.4
O=C(N[C@H](C(=O)N1CCC[C@H]1C(=O)NCc1ccccc1)C1CCCCC1)c1ccc(Cl)cc1Cl	-2.8	2.6	.	.	.	.	.	.
COC(=O)/C(=C/Nc1ccc(O)cc1)[N+](=O)[O-]	0.7	46.1*	-1.2	0.4	-9.1	-4.0	0.7	-5.7
N#C/C(=C\c1ccc(OCCN2CCOCC2)cc1)C(=O)Nc1ccccc1	-1.8	2.5	-4.9	-1.2	0.8	-16.2	.	.
CCc1ccc(NC(=O)C(C)OC(=O)c2cc(=O)[nH]c3ccc(S(=O)(=O)Nc4ccc(F)cc4)cc23)cc1 (stereo not given)	7.9	-0.9	-3.9	1.3	2.0	8.7	.	.
N#Cc1ccc(NC(=O)CSc2n[nH]c(=O)n2C2CC2)cc1	3.2	16.1*	0.1	-0.7	-0.2	-0.2	3.4	4.3
NC(N)=N/N=C/c1ccccc1OC(F)F	1.1	17.1*	-5.6	0.2	1.7	-1.4	-1.2	-0.6
Cc1cc2cc(CNC(=O)c3ccc(S(=O)(=O)N4CCOCC4)cc3)ccc2n1C	2.5	52.9*	-9.7	-4.5	5.4	-4.3	5.3	19.2*

Compound activity from PubChem.
